Data from ChEMBL document CHEMBL4834477, “Synthesis and biological evaluation of novel purinyl quinazolinone derivatives as PI3Kδ-specific inhibitors for the treatment of hematologic malignancies” (Bioorg Med Chem, 2021).

How the values were obtained:
SU-DHL-5 = test: Antiproliferative activity against human SU-DHL-5 cells assessed as reduction in cell viability at 10 uM by CellTiter-Glo luminescent cell viability assay relative to idelalisib; format: functional
Procedure, shortened: (§1)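 Cells were seeded at 5x10^4 per well and exposed to the compound at a single concentration: 10 μM for SUDHL-5 and 20 μM for MOLT-4. CellTiter-Glo reagent was added 1:1, mixed for 2 min to lyse the cells, and held 10 min at room temperature before reading luminescence. Readings were background-subtracted and normalized to control wells.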

MOLT-4 = test: Antiproliferative activity against human MOLT-4 cells assessed as reduction in cell viability at 20 uM by CellTiter-Glo luminescent cell viability assay relative to idelalisib; format: functional; procedure, shortened: as §1
[1] = Tmax in Sprague-Dawley rat at 1 mg/kg, po measured for 24 hrs by LC-MS/MS analysis; format: ADME, organism-based; settings: in vivo
Procedure, shortened: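 Sprague-Dawley rats dosed orally at 1 or 3 mg/kg, three animals per group. Blood sampled at 0.25, 0.5, 1, 2, 4, 8 and 24 h post-dose. Plasma separated by centrifugation, extracted and quantified by LC-MS/MS. PK parameters (Cmax, AUClast, Tmax, t1/2) derived by non-compartmental software.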

[2] = biological target: PI3-kinase p110-delta/p85-alpha (Homo sapiens, UniProt O00329); test: Inhibition of recombinant human full length His-tagged p110delta/p85alpha expressed in baculovirus expression system measured after 60 mins in presence of ATP by ATP-competitive binding assay
PI3-kinase p110-delta/p85-alpha, sequence (P27986 whole entry): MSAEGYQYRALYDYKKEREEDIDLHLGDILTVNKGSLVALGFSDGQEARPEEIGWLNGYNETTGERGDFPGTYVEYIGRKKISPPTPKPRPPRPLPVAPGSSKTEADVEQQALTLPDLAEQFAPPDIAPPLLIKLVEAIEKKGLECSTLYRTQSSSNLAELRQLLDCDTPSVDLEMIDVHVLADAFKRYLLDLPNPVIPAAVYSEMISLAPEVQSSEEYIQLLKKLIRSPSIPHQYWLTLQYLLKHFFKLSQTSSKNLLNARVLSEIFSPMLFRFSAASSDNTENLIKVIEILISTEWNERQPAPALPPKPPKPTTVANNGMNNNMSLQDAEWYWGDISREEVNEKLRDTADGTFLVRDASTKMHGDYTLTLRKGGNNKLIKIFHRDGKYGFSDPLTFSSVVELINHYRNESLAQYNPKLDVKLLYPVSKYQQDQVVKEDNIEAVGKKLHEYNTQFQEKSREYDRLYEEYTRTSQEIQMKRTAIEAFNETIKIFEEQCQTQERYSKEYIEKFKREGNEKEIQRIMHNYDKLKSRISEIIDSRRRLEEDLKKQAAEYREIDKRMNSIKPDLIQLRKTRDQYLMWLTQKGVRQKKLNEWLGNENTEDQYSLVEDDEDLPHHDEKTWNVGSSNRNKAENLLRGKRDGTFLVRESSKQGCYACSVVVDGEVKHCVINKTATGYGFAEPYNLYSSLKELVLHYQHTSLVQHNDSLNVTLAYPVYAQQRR
PI3-kinase p110-delta/p85-alpha, sequence (O00329 whole entry): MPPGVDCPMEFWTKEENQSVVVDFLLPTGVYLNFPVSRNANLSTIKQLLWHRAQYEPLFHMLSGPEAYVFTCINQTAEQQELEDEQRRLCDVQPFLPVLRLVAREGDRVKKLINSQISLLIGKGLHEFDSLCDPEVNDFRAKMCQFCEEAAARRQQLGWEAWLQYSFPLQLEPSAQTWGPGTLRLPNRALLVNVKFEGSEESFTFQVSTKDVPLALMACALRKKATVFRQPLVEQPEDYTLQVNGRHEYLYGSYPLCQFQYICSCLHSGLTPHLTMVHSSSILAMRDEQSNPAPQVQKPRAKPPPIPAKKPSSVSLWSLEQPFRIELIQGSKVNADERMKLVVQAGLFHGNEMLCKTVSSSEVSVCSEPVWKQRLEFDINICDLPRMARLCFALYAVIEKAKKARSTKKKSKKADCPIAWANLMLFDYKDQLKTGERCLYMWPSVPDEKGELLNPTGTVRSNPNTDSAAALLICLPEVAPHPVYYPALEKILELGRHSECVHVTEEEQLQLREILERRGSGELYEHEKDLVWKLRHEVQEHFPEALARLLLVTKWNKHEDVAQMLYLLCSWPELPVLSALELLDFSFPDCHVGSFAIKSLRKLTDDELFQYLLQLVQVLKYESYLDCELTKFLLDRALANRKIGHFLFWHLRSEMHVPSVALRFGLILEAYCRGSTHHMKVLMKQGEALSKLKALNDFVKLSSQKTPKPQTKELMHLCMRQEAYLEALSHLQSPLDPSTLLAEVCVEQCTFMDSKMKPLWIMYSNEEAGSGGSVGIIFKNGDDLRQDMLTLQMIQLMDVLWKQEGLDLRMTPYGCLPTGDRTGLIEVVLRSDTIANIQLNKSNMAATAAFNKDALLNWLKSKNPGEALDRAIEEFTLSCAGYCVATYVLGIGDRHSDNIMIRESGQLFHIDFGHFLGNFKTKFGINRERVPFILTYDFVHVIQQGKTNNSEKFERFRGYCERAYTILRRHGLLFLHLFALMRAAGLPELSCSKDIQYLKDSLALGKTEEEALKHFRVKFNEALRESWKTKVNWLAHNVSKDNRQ
Procedure, shortened: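 SelectScreen ATP-competitive assay using 10-point titration with 1 μM top final compound concentration. Kinase, substrate and ATP mixed in 30 mM HEPES buffer and reacted 60 min. IC50 taken as the mean of three independent experiments.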

Tmax [1] | IC50 [2] | Compound | fold change (FC) (SU-DHL-5) | fold change (FC) (MOLT-4)
– | – | Cc1cccc2nc([C@@H](Nc3ncnc4nc[nH]c34)C3CC3)n(-c3ccccc3)c(=O)c12 | 5 | 5
30 min | 0.39 nM | O=c1c2c(F)cccc2nc([C@@H](Nc2ncnc3nc[nH]c23)C2CC2)n1-c1ccccc1 | – | –
